Assay outcomes deposited in PubChem BioAssay by several laboratories.
MT1-MMP act inh: inhibitors of human MT1-MMP activation | P50281 | HT1080 RFP-PRO-GFP cells, GFP/RFP ratio fluorescence, overnight; percent of plate control window, DMSO zero | GFP/RFP ratio change, % at 20 µM | 0.061% of 360,000 active | AID 651647;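 active = GFP/RFP ratio change of at least 30% with cell ATP level not reduced by more than half and red fluorescence within 50% of control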
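Assay system: RFP-PRO-GFP reporter HT1080 cells; read-out basis: GFP/RFP fluorescence ratio; benchmarks: DMSO wells and RFP-L50D-GFP cells; doses: 20 µM single dose, 1% DMSO; schedule: overnight cell settling, then overnight compound exposure, 37 °C, 5% CO2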
Cneo AK release: causes C. neoformans cell lysis; adenylate kinase release luminescence, 4 h; normalised: neutral wells 0, clomiphene wells 100; lysis activity, % at 15 µM; 0.2% of 360,000 active; AID 651654;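 active = mean lysis activity across replicates of at least 80%, whatever share of replicates individually reach that level; inactive = mean lysis activity below 80%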
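Material: C. neoformans cells | Amount: Yeast cell density of 5 × 10^6 cells/mL | Medium: Fresh YPD growth medium | Dosing: Single dose | Times: Static 4 h at 37 °C with compound, 1 h detection | Detection: AK luminescence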
iPSC survival up: enhancers of human iPSC single-cell survival. hiPSC single-cell survival, ATPlite luminescence; 100% = ROCK inhibitor wells, 0% = DMSO. survival enhancement, % at 20 µM. 0.044% of 360,000 active. AID 602274; in the data active = survival enhancement above about 18%;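 also: cells exposed to compounds for 16 hours before the ATP read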
DAGLB inhibitor: diacylglycerol lipase beta (human) inhibition; inhibition, % at 5.17 µM; 0.059% of 340,000 active; AID 504411; Q8NCG7; HEK293T DAGLB membrane lysate, EnzChek fluorogenic substrate; in the data active = inhibition above about 34%;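 also: 0% = enzyme with vehicle and 100% = wells lacking enzyme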
Target sequence (Q8NCG7 whole entry, looked up): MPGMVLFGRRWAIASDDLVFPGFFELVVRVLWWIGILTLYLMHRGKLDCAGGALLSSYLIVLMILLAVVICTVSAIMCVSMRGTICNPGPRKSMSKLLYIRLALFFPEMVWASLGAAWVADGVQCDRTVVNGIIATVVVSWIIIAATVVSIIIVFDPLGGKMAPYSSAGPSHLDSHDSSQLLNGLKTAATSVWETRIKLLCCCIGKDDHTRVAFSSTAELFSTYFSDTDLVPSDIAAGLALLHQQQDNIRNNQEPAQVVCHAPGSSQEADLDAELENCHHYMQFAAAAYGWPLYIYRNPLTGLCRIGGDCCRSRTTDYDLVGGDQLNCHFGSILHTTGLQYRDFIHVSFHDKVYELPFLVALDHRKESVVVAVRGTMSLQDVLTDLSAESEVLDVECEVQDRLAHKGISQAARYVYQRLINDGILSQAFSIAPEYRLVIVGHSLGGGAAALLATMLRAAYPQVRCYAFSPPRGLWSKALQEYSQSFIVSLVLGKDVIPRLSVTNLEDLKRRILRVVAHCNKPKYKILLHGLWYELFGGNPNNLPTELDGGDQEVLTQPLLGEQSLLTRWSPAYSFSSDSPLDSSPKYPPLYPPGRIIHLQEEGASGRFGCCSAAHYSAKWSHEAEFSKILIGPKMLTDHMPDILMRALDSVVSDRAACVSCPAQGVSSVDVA
SKN-1 block: blocks SKN-1 activity in C. elegans; C. elegans VP596 Pgst-4::GFP/RFP ratio, acrylamide-induced, 24 h; inhibition, % at 21.8 µM; 0.49% of 360,000 active;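 active = interference check ratio from 0.5 to 1.5 plus GFP to RFP signal ratio inhibition reaching or exceeding a fixed threshold, cut at about 30% in these data, passing the limit was not always enough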
Ecoli rRNA inh: inhibits bacterial ribosomal RNA function over humanized ribosomes. E. coli WT GFP vs humanized-ribosome RFP mutants, fluorescence, 24 h; stronger effect = lower value; DMSO median 0, no signal -100. 1.6% of 350,000 active. GFP signal change (wild-type ribosome), % (concentration not given with the values). AID 720706;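 active = significant combined selectivity score with lowered wild-type GFP, culture density cut under 30%, mutant RFP and density less affected; inactive = any of these conditions unmet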
* hit, by the source's call. The list is not random: actives were taken first. Their share in the collection is about 1.8%.

What do the screens show for `CCOc1cc(/C=C2\SC(=Nc3ccccc3)N(c3ccccc3)C2=O)ccc1OCC(=O)O`?
MT1-MMP act inh: -2; iPSC survival up: 4; DAGLB inhibitor: 6; SKN-1 block: 11; Ecoli rRNA inh: -31*

What do the screens show for `Clc1ccc(N/N=C/c2cccnc2)cc1`?
MT1-MMP act inh: 0; Cneo AK release: -1; iPSC survival up: 0; DAGLB inhibitor: 3; SKN-1 block: 8

Results for COc1ccccc1NC(=O)Nc1ccc2c(c1)OC[C@@H](C)N(Cc1ccccc1Cl)C[C@@H](C)[C@H](OC)CN(C)C2=O ?
Cneo AK release: 1; Ecoli rRNA inh: 4

What do the screens show for `CN(c1ccccc1)c1nc2ccsc2c(=O)s1`?
MT1-MMP act inh: -2; Cneo AK release: -4; iPSC survival up: 0; DAGLB inhibitor: -6; SKN-1 block: 43*; Ecoli rRNA inh: -39

What do the screens show for `C[C@@H]1CN([C@H](C)CO)S(=O)(=O)c2ccc(C3=CCCCC3)cc2O[C@H]1CN(C)C(=O)C1CCCCC1`?
Cneo AK release: -1; Ecoli rRNA inh: -5

What do the screens show for `CCC(=O)N1c2ccc(S(=O)(=O)CCC(=O)NCc3cccs3)cc2CC1C` (stereo not drawn)?
MT1-MMP act inh: 1; iPSC survival up: 2; DAGLB inhibitor: 2; SKN-1 block: 43*

How did c1ccc(OCc2nc(-c3cccs3)no2)cc1 do in these assays?
MT1-MMP act inh: 5; Cneo AK release: -6; iPSC survival up: -1; DAGLB inhibitor: -6; SKN-1 block: 40*

What do the screens show for `Cc1ccc(C(=O)N/N=C/c2ccc(-c3cccc(Cl)c3)o2)cn1`?
MT1-MMP act inh: 5; iPSC survival up: -1; DAGLB inhibitor: -3; SKN-1 block: -9; Ecoli rRNA inh: -2

Results for Cc1cc(C)nc(N/N=C/c2ccccc2OCc2ccc(Br)cc2)n1 ?
MT1-MMP act inh: 6; Cneo AK release: 2; iPSC survival up: 0; DAGLB inhibitor: -1; SKN-1 block: 5; Ecoli rRNA inh: 2

How did CCNC(=O)C[C@H]1CC[C@@H]2[C@H](COC[C@H](O)CN2Cc2ccc(Cl)c(Cl)c2)O1 do in these assays?
Cneo AK release: 47; Ecoli rRNA inh: 0

How did O=C(O)C[C@@H]1C[C@@H]2c3cc(NC(=O)Nc4ccc(F)cc4)ccc3O[C@@H]2[C@H](CO)O1 do in these assays?
Cneo AK release: 11; Ecoli rRNA inh: 2

How did Cc1noc(C)c1S(=O)(=O)Nc1ccc2c(c1)CC(=O)N([C@@H](C)CO)C[C@@H](C)[C@@H](CN(C)S(=O)(=O)c1cccs1)O2 do in these assays?
Cneo AK release: 106*; Ecoli rRNA inh: 2

What do the screens show for `O=C(CCc1nc2ccccc2s1)OCC(=O)c1ccc[nH]1`?
MT1-MMP act inh: 1; Cneo AK release: 2; iPSC survival up: -1; DAGLB inhibitor: 2; SKN-1 block: 15; Ecoli rRNA inh: -27*

What do the screens show for `CC(/C=C1\SC(=S)N(NC(=O)c2ccc(O)cc2)C1=O)=C\c1ccccc1`?
MT1-MMP act inh: 3; iPSC survival up: 1; DAGLB inhibitor: 1; SKN-1 block: -4; Ecoli rRNA inh: -25*

Results for O=C(NOCc1ccccc1)c1coc(-c2ccccc2)n1 ?
MT1-MMP act inh: 1; Cneo AK release: -6; iPSC survival up: 3; DAGLB inhibitor: -1; SKN-1 block: -15; Ecoli rRNA inh: -26*

Results for C[C@H](CO)N1C[C@H](C)[C@H](CN(C)S(=O)(=O)c2ccc(Cl)cc2)Oc2c(NC(=O)c3nc4ccccc4s3)cccc2C1=O ?
Cneo AK release: -5; Ecoli rRNA inh: 2

Results for COCCNC(=O)C[C@H]1C=C[C@@H](NS(=O)(=O)c2ccc(C)cc2)[C@H](CO)O1 ?
Cneo AK release: 93*; Ecoli rRNA inh: 1

What do the screens show for `O=C(NC1CCCCC1)N1CC2(C1)[C@H](c1ccccc1)[C@@H](CO)N2CC1CC1`?
Ecoli rRNA inh: -4

Results for C[C@H](CO)N1C[C@H](C)[C@@H](CN(C)S(=O)(=O)c2ccccc2)Oc2c(NC(=O)Nc3cccc4ccccc34)cccc2C1=O ?
Cneo AK release: 103*; Ecoli rRNA inh: 1

Results for [O-]/[N+](=C\c1ccco1)c1ccc(Cl)cc1 ?
MT1-MMP act inh: -2; Cneo AK release: -4; iPSC survival up: 1; DAGLB inhibitor: -1; SKN-1 block: 36*; Ecoli rRNA inh: 22

Results for O=C(C[C@@H]1CC[C@@H]2[C@H](COC[C@@H](O)CN2C(=O)Nc2ccc3c(c2)OCO3)O1)N1CCN(c2ccccc2)CC1 ?
Cneo AK release: 1; Ecoli rRNA inh: -1

How did CCCC(=O)N1CCC2(CC1)CN(C(=O)CC)[C@@H](CO)c1c2c2ccc(OC)cc2n1C do in these assays?
Ecoli rRNA inh: -3

How did CC(=O)N1/C(=C/c2ccc(N(C)C)cc2)C(=O)c2ccccc21 do in these assays?
MT1-MMP act inh: 6; iPSC survival up: -4; DAGLB inhibitor: 2; SKN-1 block: 35*; Ecoli rRNA inh: -5

Results for Cc1ccccc1CNC(=O)c1ccc2sc([C@H]3C[C@H](O)[C@@H](CO)O3)nc2c1 ?
MT1-MMP act inh: 2; Cneo AK release: 1; iPSC survival up: 0; SKN-1 block: 39*; Ecoli rRNA inh: -1

What do the screens show for `C[C@H]1CCCCO[C@@H](CN(C)C(=O)CCC(F)(F)F)[C@@H](C)CN([C@@H](C)CO)C(=O)c2cc(NS(C)(=O)=O)ccc2O1`?
Cneo AK release: 54; Ecoli rRNA inh: 1

Results for COc1ccc(S(=O)(=O)Nc2cccc3c2O[C@H](CN(C)Cc2ccncc2)[C@H](C)CN([C@H](C)CO)C3=O)cc1 ?
Cneo AK release: 54; Ecoli rRNA inh: 2

How did C=Cn1cc[n+](CC(=O)c2cccs2)c1 do in these assays?
MT1-MMP act inh: -1; Cneo AK release: -5; iPSC survival up: 0; DAGLB inhibitor: -1; SKN-1 block: 4; Ecoli rRNA inh: 2

How did CC1CCN(C(=S)NC(=O)c2cccs2)CC1 do in these assays?
MT1-MMP act inh: 5; iPSC survival up: 1; DAGLB inhibitor: 1; SKN-1 block: 5; Ecoli rRNA inh: -22*

What do the screens show for `CCCN(C)C[C@@H]1Oc2cc(C#Cc3cccc(F)c3)ccc2S(=O)(=O)N([C@H](C)CO)C[C@@H]1C`?
Cneo AK release: -4; Ecoli rRNA inh: 2
